Laboratory results as given in ChEMBL document CHEMBL4387720, “Lead generation of 1,2-dithiolanes as exon 19 and exon 21 mutant EGFR tyrosine kinase inhibitors” (Bioorg Med Chem Lett, 2019).

Tests used:
[1] = molecular target: Tyrosine-protein kinase BTK (Homo sapiens) (UniProt Q06187); experiment: Inhibition of probe binding to BTK (unknown origin) using rabbit reticulate lysate system at 250 nM after 1 hr by luminescence assay relative to control
[2] = molecular target: Epidermal growth factor receptor (Homo sapiens, UniProt P00533, A750P/L747-E749DEL); experiment: Binding affinity to human partial length EGFR L747-E749del/A750P mutant expressed in bacterial expression system by KinomeScan assay
How it was run: (§1)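 Competition binding against an immobilized active-site-directed ligand. Bound kinase is quantified by qPCR of its DNA tag. Kd values come from duplicate 11-point dose-response curves.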

[3] = molecular target: Tyrosine-protein kinase ITK/TSK (Homo sapiens) (UniProt Q08881); experiment: Inhibition of probe binding to ITK (unknown origin) using rabbit reticulate lysate system at 250 nM after 1 hr by luminescence assay relative to control
Cytochrome P450 2C19 = Cytochrome P450 2C19 (Homo sapiens, UniProt P33261); experiment: Inhibition of CYP2C19 (unknown origin); format: ADME
NCI-H322M [4] = experiment: Cytotoxicity against human NCI-H322M cells assessed as reduction in measured protein incubated for 48 hrs by SRB assay; format: functional; conditions: read-out: LC50 (the source's name)
How it was run: (§2)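 Tested in the NCI-60 panel with a five-dose response curve, each value the mean of 2 experiments.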

CCRF-CEM = experiment: cells; format: functional; conditions: Homo sapiens, 48 h
[5] = molecular target: Epidermal growth factor receptor (Homo sapiens, UniProt P00533, G719C); experiment: Binding affinity to human partial length EGFR G719C mutant (R669 to V1011 residues) expressed in bacterial expression system by KinomeScan assay; how it was run: as §1
MOLT-4 [6] = experiment: cells; format: functional; conditions: Homo sapiens, MOLT-4, 48 h
[7] = molecular target: Tyrosine-protein kinase Tec (Homo sapiens) (UniProt P42680); experiment: Inhibition of probe binding to TEC (unknown origin) using rabbit reticulate lysate system at 250 nM after 1 hr by luminescence assay relative to control
[8] = Half life in rat S9 fraction; format: ADME, subcellular
[9] = molecular target: T1, Epidermal growth factor receptor (Homo sapiens, UniProt P00533); experiment: Inhibition of probe binding to wild type EGFR (unknown origin) using rabbit reticulate lysate system after 1 hr by luminescence assay
Cytochrome P450 2C8 = Cytochrome P450 2C8 (Homo sapiens, UniProt P10632); experiment: Inhibition of CYP2C8 (unknown origin); format: ADME
NCI-H460 [10] = experiment: cells; format: functional; conditions: Homo sapiens, NCI-H460, 48 h
[11] = Half life in rat liver microsomes; format: ADME, Microsome
[12] = molecular target: Epidermal growth factor receptor (Homo sapiens, UniProt P00533, E746-A750DEL); experiment: Binding affinity to human partial length EGFR E746-A750 deletion mutant expressed in bacterial expression system by KinomeScan assay; how it was run: as §1
Cytochrome P450 1A2 = Cytochrome P450 1A2 (Homo sapiens, UniProt P05177); experiment: Inhibition of CYP1A2 (unknown origin); format: ADME
[13] = Half life in human liver microsomes; format: ADME, Microsome
[14] = molecular target: T1, Epidermal growth factor receptor; experiment: Binding affinity to human partial length wild type EGFR (R669 to V1011 residues) expressed in bacterial expression system by kinomescan assay; how it was run: as §1
[15] = molecular target: Epidermal growth factor receptor (Homo sapiens, UniProt P00533, L861Q); experiment: Binding affinity to human partial length EGFR L861Q mutant (R669 to V1011 residues) expressed in bacterial expression system by KinomeScan assay; how it was run: as §1
A549 [16] = experiment: Therapeutic index, ratio of LC50 for human A549 cells to GI50 for human A549 cells; format: functional
How it was run: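 NCI-60 panel cell growth assay. Five-point dose-response curves; each value is the average of 2 experiments. […] Therapeutic index is calculated as LC50/GI50.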

[17] = molecular target: Epidermal growth factor receptor (Homo sapiens, UniProt P00533, L858R/T790M); experiment: Inhibition of human partial length EGFR L858R/T790M mutant (R669 to V1011 residues) expressed in mammalian expression system by competition binding assay based KinomeScan assay; how it was run: as §1
NCI-H322M [18] = experiment: cells; format: functional; conditions: Homo sapiens, 48 h
[19] = molecular target: Receptor tyrosine-protein kinase erbB-2 (Homo sapiens, UniProt P04626); experiment: Inhibition of probe binding to HER2 (unknown origin) using rabbit reticulate lysate system after 1 hr by luminescence assay
How it was run: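 Homogeneous competition binding in rabbit reticulocyte lysate with kinase expressed in the lysate. IC50 taken from a ten-point dose-response curve; value is the average of triplicate experiments.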

NCI-H322M [20] = experiment: Therapeutic index, ratio of LC50 for human NCI-H322M cells to GI50 for human NCI-H322M cells; format: functional
How it was run: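 NCI-60 panel screen using five-dose response curves, each value an average of 2 experiments. […] The therapeutic index is calculated as LC50/GI50 for the same cell line.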

Cytochrome P450 2C9 = Cytochrome P450 2C9 (Homo sapiens, UniProt P11712); experiment: Inhibition of CYP2C9 (unknown origin); format: ADME
[21] = molecular target: Epidermal growth factor receptor (Homo sapiens, UniProt P00533, L747-S752DEL/P753S); experiment: Binding affinity to human partial length EGFR L747-S752del/P753S mutant expressed in bacterial expression system by KinomeScan assay; how it was run: as §1
A549 [22] = experiment: Cytotoxicity against human A549 cells assessed as reduction in measured protein incubated for 48 hrs by SRB assay; format: functional; conditions: A549, 48 h, read-out: LC50 (the source's name); how it was run: as §2
Cytochrome P450 2D6 = Cytochrome P450 2D6 (Homo sapiens, UniProt P10635); experiment: Inhibition of CYP2D6 (unknown origin); format: ADME
[23] = molecular target: Epidermal growth factor receptor (Homo sapiens, UniProt P00533, L747-T751DEL); experiment: Binding affinity to human partial length EGFR L747-T751del/Sins mutant expressed in bacterial expression system by KinomeScan assay; how it was run: as §1
Homo sapiens = species on record: Homo sapiens; experiment: Selectivity ratio, ratio of IC50 for probe binding to HER2 (unknown origin) to IC50 for probe binding to EGFR L858R mutant (unknown origin)
How it was run: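 Ratio of two IC50 values measured in the rabbit reticulocyte lysate competition binding assay: HER2 and EGFR L858R. Each IC50 comes from displacement of an active-site-dependent probe, read by luminescence, with a ten-point dose-response. Each IC50 is the average of triplicate experiments.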

MOLT-4 [24] = experiment: Cytotoxicity against human MOLT4 cells assessed as reduction in measured protein incubated for 48 hrs by SRB assay; format: functional; conditions: MOLT-4, 48 h, read-out: LC50 (the source's name); how it was run: as §2
[25] = Half life in human S9 fraction; format: ADME, subcellular
NCI-H460 [26] = experiment: Cytotoxicity against human NCI-H460 cells assessed as reduction in measured protein incubated for 48 hrs by SRB assay; format: functional; conditions: NCI-H460, 48 h, read-out: LC50 (the source's name); how it was run: as §2
[27] = molecular target: Cytoplasmic tyrosine-protein kinase BMX (Homo sapiens) (UniProt P51813); experiment: Inhibition of probe binding to BMX (unknown origin) using rabbit reticulate lysate system at 250 nM after 1 hr by luminescence assay relative to control
A549 [28] = experiment: cells; format: functional; conditions: Homo sapiens, A549, 48 h

T1 sequence (P00533 whole entry): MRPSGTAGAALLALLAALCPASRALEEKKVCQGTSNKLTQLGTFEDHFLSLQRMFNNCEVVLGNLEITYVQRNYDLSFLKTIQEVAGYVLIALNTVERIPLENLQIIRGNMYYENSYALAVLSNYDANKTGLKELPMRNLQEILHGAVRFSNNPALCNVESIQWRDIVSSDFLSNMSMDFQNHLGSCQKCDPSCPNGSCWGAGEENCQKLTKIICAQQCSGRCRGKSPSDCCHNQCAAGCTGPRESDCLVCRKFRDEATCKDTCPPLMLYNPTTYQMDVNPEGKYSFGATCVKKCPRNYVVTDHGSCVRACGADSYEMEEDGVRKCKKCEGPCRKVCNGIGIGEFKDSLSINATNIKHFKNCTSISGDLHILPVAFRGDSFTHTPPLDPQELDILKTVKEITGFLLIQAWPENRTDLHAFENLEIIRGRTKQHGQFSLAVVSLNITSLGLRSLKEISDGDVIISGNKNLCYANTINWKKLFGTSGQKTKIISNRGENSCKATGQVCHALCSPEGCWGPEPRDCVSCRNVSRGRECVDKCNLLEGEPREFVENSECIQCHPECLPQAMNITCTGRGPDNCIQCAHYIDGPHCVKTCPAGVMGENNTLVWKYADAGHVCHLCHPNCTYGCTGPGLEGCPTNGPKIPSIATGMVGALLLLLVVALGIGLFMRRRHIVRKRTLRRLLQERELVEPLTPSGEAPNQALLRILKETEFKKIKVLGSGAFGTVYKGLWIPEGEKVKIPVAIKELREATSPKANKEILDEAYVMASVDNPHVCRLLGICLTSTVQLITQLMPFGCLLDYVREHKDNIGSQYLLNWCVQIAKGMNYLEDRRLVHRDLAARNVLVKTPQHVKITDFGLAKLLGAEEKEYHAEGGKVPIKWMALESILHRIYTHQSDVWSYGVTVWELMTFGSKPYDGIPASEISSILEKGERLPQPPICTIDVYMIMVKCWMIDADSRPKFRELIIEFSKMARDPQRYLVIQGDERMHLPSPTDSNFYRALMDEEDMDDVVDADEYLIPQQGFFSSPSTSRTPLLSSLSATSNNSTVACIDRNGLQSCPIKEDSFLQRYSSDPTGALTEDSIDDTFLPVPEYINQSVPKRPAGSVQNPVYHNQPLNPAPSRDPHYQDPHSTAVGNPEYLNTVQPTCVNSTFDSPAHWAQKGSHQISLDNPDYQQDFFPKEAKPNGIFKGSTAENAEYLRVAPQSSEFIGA
Sequence of Epidermal growth factor receptor (Homo sapiens, UniProt P00533, L747-T751DEL) (P00533 whole entry L747-T751del, looked up): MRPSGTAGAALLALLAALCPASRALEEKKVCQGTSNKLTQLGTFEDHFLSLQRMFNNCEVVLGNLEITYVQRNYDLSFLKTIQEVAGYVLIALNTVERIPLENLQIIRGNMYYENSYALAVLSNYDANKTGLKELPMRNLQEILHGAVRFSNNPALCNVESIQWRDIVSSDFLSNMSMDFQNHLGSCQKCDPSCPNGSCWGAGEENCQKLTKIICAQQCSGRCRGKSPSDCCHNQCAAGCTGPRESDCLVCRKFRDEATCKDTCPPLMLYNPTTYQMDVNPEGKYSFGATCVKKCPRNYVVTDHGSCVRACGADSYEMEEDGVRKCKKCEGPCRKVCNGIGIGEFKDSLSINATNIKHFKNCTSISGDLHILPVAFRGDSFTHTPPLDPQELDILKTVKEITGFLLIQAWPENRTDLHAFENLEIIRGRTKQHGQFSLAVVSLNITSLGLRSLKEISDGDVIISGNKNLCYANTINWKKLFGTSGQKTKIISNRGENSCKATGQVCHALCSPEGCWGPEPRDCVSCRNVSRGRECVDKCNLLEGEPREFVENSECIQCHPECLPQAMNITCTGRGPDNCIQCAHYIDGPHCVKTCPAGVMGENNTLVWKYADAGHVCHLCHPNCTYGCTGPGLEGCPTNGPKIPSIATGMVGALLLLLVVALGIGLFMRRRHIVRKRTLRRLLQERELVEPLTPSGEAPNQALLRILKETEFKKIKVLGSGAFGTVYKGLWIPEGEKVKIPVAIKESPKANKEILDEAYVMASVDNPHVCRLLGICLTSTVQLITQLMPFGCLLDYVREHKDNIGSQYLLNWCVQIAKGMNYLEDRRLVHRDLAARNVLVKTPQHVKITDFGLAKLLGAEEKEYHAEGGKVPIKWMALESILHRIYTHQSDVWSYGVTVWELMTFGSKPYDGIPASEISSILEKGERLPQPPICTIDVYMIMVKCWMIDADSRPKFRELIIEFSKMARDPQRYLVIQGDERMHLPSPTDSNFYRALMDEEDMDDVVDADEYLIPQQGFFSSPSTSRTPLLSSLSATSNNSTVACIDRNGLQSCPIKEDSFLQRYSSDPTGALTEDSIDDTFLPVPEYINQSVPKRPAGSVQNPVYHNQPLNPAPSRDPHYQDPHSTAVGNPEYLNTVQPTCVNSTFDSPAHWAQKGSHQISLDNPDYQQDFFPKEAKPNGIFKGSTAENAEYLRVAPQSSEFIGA
Sequence of Cytochrome P450 2C19 (P33261 whole entry): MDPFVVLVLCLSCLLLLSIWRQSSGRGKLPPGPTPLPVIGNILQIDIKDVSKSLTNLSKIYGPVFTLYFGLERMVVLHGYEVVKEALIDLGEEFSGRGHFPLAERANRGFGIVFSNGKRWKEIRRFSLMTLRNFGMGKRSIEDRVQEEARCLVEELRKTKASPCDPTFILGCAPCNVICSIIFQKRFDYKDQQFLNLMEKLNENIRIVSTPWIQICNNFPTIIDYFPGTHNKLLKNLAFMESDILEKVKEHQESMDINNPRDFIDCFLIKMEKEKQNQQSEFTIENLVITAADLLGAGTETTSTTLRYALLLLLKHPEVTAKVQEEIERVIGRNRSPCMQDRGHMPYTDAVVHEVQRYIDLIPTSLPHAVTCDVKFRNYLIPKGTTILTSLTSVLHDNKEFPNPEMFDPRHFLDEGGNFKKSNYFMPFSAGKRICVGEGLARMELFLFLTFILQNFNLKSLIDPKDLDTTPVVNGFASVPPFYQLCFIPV
Sequence of Epidermal growth factor receptor (Homo sapiens, UniProt P00533, L861Q) (P00533 25-1210 L861Q limits assumed): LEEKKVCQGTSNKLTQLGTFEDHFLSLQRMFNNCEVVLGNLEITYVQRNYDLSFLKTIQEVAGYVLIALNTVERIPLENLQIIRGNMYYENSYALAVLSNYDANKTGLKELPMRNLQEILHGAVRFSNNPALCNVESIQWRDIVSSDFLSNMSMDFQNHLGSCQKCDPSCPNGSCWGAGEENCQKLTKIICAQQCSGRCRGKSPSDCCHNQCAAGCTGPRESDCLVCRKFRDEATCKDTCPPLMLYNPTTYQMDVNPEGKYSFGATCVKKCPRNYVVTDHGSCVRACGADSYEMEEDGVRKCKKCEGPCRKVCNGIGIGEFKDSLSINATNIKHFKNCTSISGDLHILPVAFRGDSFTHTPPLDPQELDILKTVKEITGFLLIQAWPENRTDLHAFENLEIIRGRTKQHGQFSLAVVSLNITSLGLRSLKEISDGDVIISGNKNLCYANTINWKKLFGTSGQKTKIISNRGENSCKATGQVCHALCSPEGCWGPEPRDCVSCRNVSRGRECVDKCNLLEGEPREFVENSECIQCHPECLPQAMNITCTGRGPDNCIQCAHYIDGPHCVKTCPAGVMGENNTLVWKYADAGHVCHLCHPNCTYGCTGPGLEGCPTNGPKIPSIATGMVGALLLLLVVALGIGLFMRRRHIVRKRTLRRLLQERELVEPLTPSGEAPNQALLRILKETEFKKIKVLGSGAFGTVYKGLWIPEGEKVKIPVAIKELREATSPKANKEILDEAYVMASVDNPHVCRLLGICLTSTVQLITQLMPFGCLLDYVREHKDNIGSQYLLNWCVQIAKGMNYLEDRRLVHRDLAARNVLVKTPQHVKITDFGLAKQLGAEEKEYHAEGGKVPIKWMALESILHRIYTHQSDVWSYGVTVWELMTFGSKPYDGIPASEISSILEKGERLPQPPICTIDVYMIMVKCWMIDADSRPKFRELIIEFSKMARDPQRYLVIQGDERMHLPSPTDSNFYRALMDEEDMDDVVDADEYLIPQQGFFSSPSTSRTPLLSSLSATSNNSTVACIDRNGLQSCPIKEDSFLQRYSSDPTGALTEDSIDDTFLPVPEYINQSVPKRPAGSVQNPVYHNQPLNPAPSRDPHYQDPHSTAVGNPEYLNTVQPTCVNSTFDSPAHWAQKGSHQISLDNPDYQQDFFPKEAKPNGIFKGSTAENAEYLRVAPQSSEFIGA
Sequence of Cytochrome P450 2C9 (P11712 whole entry): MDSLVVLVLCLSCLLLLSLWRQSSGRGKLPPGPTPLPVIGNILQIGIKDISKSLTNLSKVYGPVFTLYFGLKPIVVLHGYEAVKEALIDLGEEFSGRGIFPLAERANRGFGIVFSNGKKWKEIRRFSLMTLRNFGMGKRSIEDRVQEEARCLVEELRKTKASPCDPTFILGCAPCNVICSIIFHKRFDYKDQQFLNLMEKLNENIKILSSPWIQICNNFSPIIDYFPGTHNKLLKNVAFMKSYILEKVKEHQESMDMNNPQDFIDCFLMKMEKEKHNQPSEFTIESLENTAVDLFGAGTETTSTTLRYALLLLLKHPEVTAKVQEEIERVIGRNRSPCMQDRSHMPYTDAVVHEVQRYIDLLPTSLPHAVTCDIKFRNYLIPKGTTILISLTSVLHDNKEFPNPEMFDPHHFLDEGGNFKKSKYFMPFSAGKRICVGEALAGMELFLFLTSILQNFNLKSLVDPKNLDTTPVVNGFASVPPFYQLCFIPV
Sequence of Cytochrome P450 2D6 (P10635 whole entry): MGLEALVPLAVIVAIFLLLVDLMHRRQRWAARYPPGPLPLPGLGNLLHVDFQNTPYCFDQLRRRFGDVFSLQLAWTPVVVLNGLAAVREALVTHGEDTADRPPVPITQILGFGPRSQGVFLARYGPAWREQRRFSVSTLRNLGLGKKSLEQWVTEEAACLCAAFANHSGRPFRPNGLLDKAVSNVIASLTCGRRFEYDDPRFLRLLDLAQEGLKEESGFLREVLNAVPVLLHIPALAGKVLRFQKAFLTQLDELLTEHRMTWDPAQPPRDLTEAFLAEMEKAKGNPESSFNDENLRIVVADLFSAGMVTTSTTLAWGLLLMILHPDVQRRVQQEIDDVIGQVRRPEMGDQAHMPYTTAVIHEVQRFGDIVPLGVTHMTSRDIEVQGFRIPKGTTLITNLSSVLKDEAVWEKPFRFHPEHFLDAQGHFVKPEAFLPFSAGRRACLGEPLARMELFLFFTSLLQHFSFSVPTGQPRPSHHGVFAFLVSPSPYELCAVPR

CCOc1cc2ncc(C#N)c(Nc3ccc(OCc4cccc(F)c4)c(Cl)c3)c2cc1NC(=O)CC1CCSS1 (stereo not given)
inhibition [1]: 0%
Kd [2]: 7.9 nM
inhibition [3]: 0%
IC50 (Cytochrome P450 2C19): > 50 µM
CC50 (NCI-H322M [4]): > 25 µM
GI50 (CCRF-CEM): 150 nM
Kd [5]: 5.7 nM
GI50 (MOLT-4 [6]): 160 nM
inhibition [7]: 20%
half-life [8]: > 60 min
IC50 [9]: 120 nM
IC50 (Cytochrome P450 2C8): > 50 µM
GI50 (NCI-H460 [10]): 470 nM
half-life [11]: 57.3 min
Kd [12]: 48 nM
IC50 (Cytochrome P450 1A2): > 50 µM
half-life [13]: 86.1 min
Kd [14]: 120 nM
Kd [15]: 4.8 nM
TI (A549 [16]): 6.2
Kd [17]: 10 µM
GI50 (NCI-H322M [18]): 600 nM
IC50 [19]: 160 nM
TI (NCI-H322M [20]): >41.5
IC50 (Cytochrome P450 2C9): > 50 µM
Kd [21]: 12 nM
CC50 (A549 [22]): 3.4 µM
IC50 (Cytochrome P450 2D6): > 50 µM
Kd [23]: 13 nM
Ratio IC50 (Homo sapiens): 14.7
CC50 (MOLT-4 [24]): > 25 µM
half-life [25]: 60 min
CC50 (NCI-H460 [26]): 1950 nM
inhibition [27]: 10%
GI50 (A549 [28]): 540 nM
